Measurements from ChEMBL document CHEMBL2093137, “WHO-TDR NTD Screening”.
In brackets after ≈: the same amount, converted by molar mass.

Tests used:
[1] = WHO-TDR: Cytotoxicity; type: toxicity, cell-based; conditions: human, MRC5 cells
Plasmodium falciparum K1 = experiment: WHO-TDR: Malaria; type: functional, organism-based, Homo sapiens; conditions: Erythrocyte
Outline: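 Whole-organism screen of a 10,000-compound diverse library from Life Chemicals, filtered for drug-likeness and reactive groups, against intra-erythrocytic Plasmodium falciparum K1 strain in human red blood cells. The assay followed previously published standard procedures, with a reference drug as positive control. Antiplasmodial potency is reported as IC50.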

Trypanosoma cruzi = experiment: WHO-TDR: Chagas disease; type: functional, organism-based, Homo sapiens; conditions: MRC5
Outline: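 A diverse library of 10,000 compounds from Life Chemicals, filtered for drug-likeness and reactive groups, was screened against intracellular amastigotes of Trypanosoma cruzi Tulahuen CL2 beta-galactosidase strain. The parasites were grown in MRC-5SV2 human lung fibroblast host cells, and a reference drug served as positive control under previously published standard procedures. Antiparasitic potency is given as IC50.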

[2] = system: Trypanosoma brucei brucei; experiment: WHO-TDR: Human African Trypanosomiasis (HAT); type: functional, organism-based; conditions: Squib-427
Outline: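 Whole-organism screen of a 10,000-compound diverse library from Life Chemicals, filtered for drug-likeness and reactive groups, against bloodstream forms of Trypanosoma brucei Squib 427 strain. The assay followed previously published standard procedures, with reference drugs as positive controls. Antiparasitic potency is reported as IC50.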

Leishmania infantum = experiment: WHO-TDR: Leishmaniasis; type: functional, organism-based, Mus musculus; conditions: Macrophage
Outline: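 Whole-organism screen of a 10,000-compound diverse library from Life Chemicals, filtered for drug-likeness and reactive groups, against intracellular amastigotes of Leishmania infantum MHOM/MA(BE)/67 in murine peritoneal macrophage host cells. The assay followed previously published standard procedures, with a reference drug as positive control. Antiparasitic potency is reported as IC50.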

Onchocerca ochengi = experiment: WHO-TDR: Onchocerciasis; type: functional; design: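 at 12.5 µM on microfilariae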
Outline: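 Percent inhibition and IC50 describe activity against microfilariae of Onchocerca ochengi or Onchocerca lienalis, used as animal-pathogen substitutes for the human parasite. The compounds tested made up a 10,000-member diverse library from Life Chemicals.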

Brugia malayi = experiment: WHO-TDR: Lymphatic Filariasis; type: functional; design: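 tested at 10 µM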
Outline: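 The screening set was a 10,000-compound diverse library from Life Chemicals, filtered for drug-likeness and for reactive groups. It was run against Brugia malayi microfilariae as whole organisms, using previously published standard procedures. Reference drugs acted as positive controls, and activity is reported both as percent inhibition and as IC50.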

Structure (SMILES)	IC50 [1] [µg/mL]	IC50 (Plasmodium falciparum K1) [µg/mL]	IC50 (Trypanosoma cruzi) [µg/mL]	IC50 [2] [µg/mL]	IC50 (Leishmania infantum) [µg/mL]	% Inhibition (Onchocerca ochengi) [%]	% Inhibition (Brugia malayi) [%]
CCOC(=O)N1CCN(C(=O)Nc2nc(CC(=O)Nc3nc4ccccc4s3)cs2)CC1	> 14.2	> 14.2	> 14.2	> 14.2	> 14.2	100	20
O=C(Cc1csc(SCc2ccncc2)n1)N1CCN(c2ccccc2)CC1	> 12.3	> 12.3	4.2 (≈ 10.2 µM)	> 12.3	> 12.3	100	0
CN(C)c1ccc(NC(=O)Cc2csc(SCc3ccncc3)n2)cc1	> 11.5	> 11.5	3.47 (≈ 9.03 µM)	> 11.5	3.65 (≈ 9.49 µM)	100	0
FC(F)(F)c1ccc(Nc2ncnc3[nH]ncc23)cc1	> 8.38	> 8.38	2.72 (≈ 9.73 µM)	3.19 (≈ 11.4 µM)	> 8.38	100	0
FC(F)Sc1ccc(Nc2ncnc3[nH]ncc23)cc1	> 8.8	> 8.8	> 8.8	> 8.8	> 8.8	100	0
CC(C)c1ccc(Nc2ncnc3[nH]ncc23)cc1	> 7.6	> 7.6	4.44 (≈ 17.5 µM)	> 7.6	5.18 (≈ 20.4 µM)	100	0
c1ccc2c(c1)CCN(c1ncnc3[nH]ncc13)C2	> 7.54	> 7.54	> 7.54	> 7.54	> 7.54	100	0
c1ccc2c(CCNc3ncnc4[nH]ncc34)c[nH]c2c1	> 8.35	> 8.35	2.44 (≈ 8.76 µM)	> 8.35	> 8.35	100	0
CCOC(=O)N1CCN(C(=O)Nc2nc(CC(=O)Nc3ccc(F)c(F)c3)cs2)CC1	> 13.6	> 13.6	> 13.6	> 13.6	> 13.6	100	20
CCSc1nnc(NC(=O)c2cc(=O)c(OCc3ccc(F)cc3)cn2C)s1	> 12.6	> 12.6	> 12.6	> 12.6	> 12.6	100	0
COc1ccc(-c2cn3c(CCC(=O)NCCc4c[nH]c5ccccc45)csc3n2)cc1	> 13.3	13.3 (≈ 30 µM)	2.66 (≈ 5.99 µM)	0.382 (≈ 0.859 µM)	> 13.3	100	20
COc1ccc(-c2cn3c(CCC(=O)Nc4ccccc4SC)csc3n2)cc1	> 12.7	> 12.7	5.77 (≈ 13.6 µM)	4.22 (≈ 9.95 µM)	> 12.7	100	20
Cc1cc(=O)[nH]c(-n2nc(C)c(CCC(=O)Nc3cc(C)on3)c2C)n1	> 10.7	> 10.7	> 10.7	> 10.7	> 10.7	100	20
Cc1cc(=O)[nH]c(-n2nc(C)c(CCC(=O)Nc3ccc(F)c(C(F)(F)F)c3)c2C)n1	> 13.1	> 13.1	4.25 (≈ 9.73 µM)	5 (≈ 11.4 µM)	> 13.1	100	20
